Most compounds without a hit are left out; they make up all but 5.1% or so of the library.
NF-kB neuron act: raises NF-kB expression in human neuronal cells; NF-kB reporter expression; stronger effect = higher value; fold change at 12.5 µM; AID 1239; 190,000 tested, 1.6% active; in the data active = fold change above about 3.3
APP 5'UTR act: activates APP 5'UTR luciferase reporter; activation, % at 2 µM; 190,000 tested, 1% active; SH-SY5Y APP 5'UTR luciferase reporter, luminescence; zero percent = DMSO vehicle wells;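 active = activation above a set limit, based on mean plus 3 SD of controls, cut at about 140% in these data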
STAT1 act: activators of IFN-gamma induced STAT1 signaling; NIH 3T3 STAT1-luciferase reporter, luminescence; 100% = IFN-gamma alone, no compound; activation (% of control), % at 5.5 µM; 200,000 tested, 2.6% active;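 active = activation above the screen-wide mean activation plus 3 SD, cut at about 130% in these data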
STAT3 inh: STAT3 signaling inhibition. inhibition, % at 5.5 µM. U3A cells, IL-6 STAT3-luciferase reporter, luminescence; host cell line lacks STAT1. 190,000 tested, 0.89% active. AID 862;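 active = inhibition above the mean inhibition across all screened compounds plus 3 SD, cut at about 44% in these data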
STAT1 inh: inhibitors of IFN-gamma induced STAT1 signaling; NIH 3T3 STAT1-luciferase reporter, luminescence; inhibition, % at 5.5 µM; 200,000 tested, 0.35% active;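 active = inhibition above a set limit, the mean inhibition across all tested compounds plus 3 SD, cut at about 34% in these data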
STAT3 act: activators of IL-6 induced STAT3 signaling | 190,000 tested, 0.91% active | U3A cells, IL-6 STAT3-luciferase reporter, luminescence; 100% = signal with IL-6 EC80 alone | activation (% of control), % at 5.6 µM;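 active = activation above the screen-wide mean of compound activation plus 3 SD, cut at about 130% in these data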
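Detection: reporter luminescence signal / Assay system: STAT1-lacking human U3A cells, STAT3 luciferase reporter / Incubation: compound pre-incubation 1 h before IL-6, then 6 h stimulation at 37 °C / Control set: IL-6-only high control / Read-out: % activation relative to IL-6 control / Probe or stimulus: Interleukin-6, 33 ng/mL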
STAT1 act conf: STAT1 activation, confirmation assay; shares compounds with STAT1 act; NIH 3T3 STAT1-luciferase reporter, IFN-gamma potentiation, luminescence; 100% = IFN-gamma EC80 alone, no compound; activation (% of control), % at 5.7 µM; 1,200 tested, 97% active; AID 1262;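 active = activation above a set limit carried over from the earlier primary STAT1 screen, cut at about 140% in these data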
NFkB act: activates NF-kappaB, counter-screen to STAT1 activators; shares compounds with STAT1 act; 1,200 tested, 43% active; activation (% of control), % at 5.7 µM; HEK293T NF-kB luciferase reporter, TNF-alpha stimulated, luminescence; 100% = TNF-alpha with vehicle only;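 active = activation above the mean of solvent-only control wells plus 3 SD, set per campaign, cut at about 130% in these data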;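 note: TNF-alpha given at a submaximal dose yielding about 80% of full reporter signal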
STAT3 act STAT1c: counter-screen for STAT1 activators: human STAT3 activation; shares compounds with STAT1 act; U3A cells STAT3-luciferase reporter, IL-6, luminescence; cells lack STAT1; 100 = IL-6 alone, no compound effect; activation (% of control), % at 5.7 µM; 1,200 tested, 46% active;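 active = activation above the solvent-only control well mean plus 3 SD, set per plate batch, cut at about 110% in these data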;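 note: higher means more STAT3 reporter activation so hits are non-selective activators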
Each line names hits and unclear results; the compound was inactive in the other large screens (follow-up assays come after a bar, where shown).

COc1ccc(N/C=C\C(=O)c2ccc3c(c2)OCO3)cc1OC	STAT1 act 156.1 | STAT1 act conf 171.2 | NFkB act inactive | STAT3 act STAT1c inactive
CCc1cccc(N(C(=O)c2csnn2)C(C(=O)NC(C)(C)C)c2ccncc2)c1 (stereo not given)	none
COC(=O)Cc1ccc(NC(=O)c2ccccc2Cl)cc1	none
O=C(CN1C(=O)NC2(CCCCCC2)C1=O)c1ccc2c(c1)OCCO2	STAT1 act 160 | STAT1 act conf 178 | NFkB act 136 | STAT3 act STAT1c 126
COCCNc1nc(-c2cc3ccccc3o2)cs1	NF-kB neuron act 8.1, APP 5'UTR act 180, STAT1 act 194 | STAT1 act conf 230 | NFkB act inactive | STAT3 act STAT1c inactive
CC(=O)c1ccc(NC(=S)NC(C)c2ccc(Cl)cc2Cl)cc1 (stereo not given)	none
Cc1cc(C)n(-c2nnc(NC34CC5CC(CC(C5)C3)C4)nn2)n1	STAT1 act 162 | STAT1 act conf 182 | NFkB act 145 | STAT3 act STAT1c 159
COc1ccc(C(=O)Nc2ccc3cn[nH]c3c2)c(OC)c1	STAT1 act 164 | STAT1 act conf 185 | NFkB act 134 | STAT3 act STAT1c 116
O=c1c2ccccc2cnn1-c1ccc(Cl)cc1	NF-kB neuron act 5.1, STAT1 act 166 | STAT1 act conf 192 | NFkB act inactive | STAT3 act STAT1c 128
COc1ccc2c(c1OC)C(=O)OC2Nc1nc(-c2cc3ccccc3oc2=O)cs1 (stereo not given)	NF-kB neuron act 6.7, APP 5'UTR act 153, STAT1 act 182 | STAT1 act conf 195 | NFkB act inactive | STAT3 act STAT1c inactive
Cc1cc(C)nc(NC(=O)CSc2nc3ccccc3s2)n1	none
O=c1oc2ccccc2cc1-c1csc(Cc2nc(-c3ccc(Cl)cc3)cs2)n1	none
CC(=O)NCCC(=O)N1CCCC(CNC(=O)c2ccc(-c3ccccc3)cc2)C1 (stereo not given)	none
c1cncc(-c2nc3cc4ccccc4cc3[nH]2)c1	APP 5'UTR act 154.3, STAT1 act 155.9 | STAT1 act conf 226.0 | NFkB act inactive | STAT3 act STAT1c inactive
C/C(=N/NC(=O)c1ccoc1C)c1cccc(NC(=O)C2CC2)c1	STAT1 act 159 | STAT1 act conf inactive | NFkB act inactive | STAT3 act STAT1c inactive
Clc1ccc(N2CCN(c3cnc4ccccc4n3)CC2)cc1	none
CCSc1nnc(NC(=O)c2cc(OC)c(OC)c(OC)c2)s1	none
O=C(c1cc(F)ccc1F)C1CCCN(C(=O)CCN2CCCCO2)C1 (stereo not given)	none
CC(C)(C)SCCNC(=O)CN(c1ccccc1)S(=O)(=O)c1ccccc1	none
O=C(/C(C=Nc1ccc(F)cc1)=C(/O)c1ccco1)C(F)(F)F	NF-kB neuron act 3.4, STAT1 act 151 | STAT1 act conf 162 | NFkB act inactive | STAT3 act STAT1c inactive
S=C(NCc1ccccc1)NNc1ccccc1	none
COc1cc(NC(=O)CSc2nnc3c(n2)[nH]c2ccc(S(=O)(=O)NC(C)C)cc23)cc(OC)c1OC	none
Cc1ccccc1C(C(=O)NC1CCCC1)N(C(=O)CNC(=O)c1ccco1)c1cccnc1 (stereo not given)	none
O=C(Oc1ccc2ccccc2c1Cl)N1CCCCCC1	NF-kB neuron act 5.13, STAT1 act 173.7 | STAT1 act conf 211.1 | NFkB act inactive | STAT3 act STAT1c 140.7
c1ccc(N2CCN(c3cnc4ccccc4n3)CC2)cc1	NF-kB neuron act 6.5, STAT1 act 175 | STAT1 act conf 219 | NFkB act inactive | STAT3 act STAT1c inactive
O=C(Nc1nc(-c2ccccn2)cs1)c1cc2ccccc2o1	none
Cc1ccc(Nc2nc(C3CC3)cs2)cc1	NF-kB neuron act 8.8, APP 5'UTR act 239, STAT1 act 151 | STAT1 act conf 228 | NFkB act inactive | STAT3 act STAT1c inactive
COc1ccc(NC(=O)/C(C#N)=C/c2ccc(OCc3ccccc3F)cc2)cc1	none
c1ccc2c(c1)oc1c(Nc3ccc(CN4CCOCC4)cc3)ncnc12	APP 5'UTR act 187, STAT1 act 158 | STAT1 act conf 207 | NFkB act 135 | STAT3 act STAT1c 115
NC(N)=Nc1nc(C2COc3ccccc3O2)cs1 (stereo not given)	NF-kB neuron act 5, APP 5'UTR act 166, STAT1 act 164 | STAT1 act conf 202 | NFkB act inactive | STAT3 act STAT1c inactive
Clc1c(-c2ccccc2)nnn1-c1ccccc1	NF-kB neuron act 4.8, APP 5'UTR act 153, STAT1 act 177 | STAT1 act conf 209 | NFkB act 137 | STAT3 act STAT1c inactive
Cc1cccc(N2CCN(C3=NC(=O)C(Cc4ccccc4)S3)CC2)c1 (stereo not given)	none
c1ccc2c(c1)oc1c(Nc3ccc4c(c3)OCO4)ncnc12	STAT1 act 158 | STAT1 act conf 202 | NFkB act 142 | STAT3 act STAT1c inactive
O=C(NC(=S)Nc1cnc2ccccc2c1)c1ccccc1	NF-kB neuron act 3.97, STAT1 act 155.2 | STAT1 act conf 186.0 | NFkB act inactive | STAT3 act STAT1c 132.3
NC(=O)c1ccccc1N/C=C/C(=O)c1ccc(F)cc1	NF-kB neuron act 4.19, APP 5'UTR act 136.2, STAT1 act 153.8 | STAT1 act conf 189.1 | NFkB act inactive | STAT3 act STAT1c inactive
O=C(Nc1ccc2oc(-c3ccccc3)nc2c1)c1ccco1	NF-kB neuron act 5.11, APP 5'UTR act 177.7, STAT1 act 167.5 | STAT1 act conf 201.7 | NFkB act 134.1 | STAT3 act STAT1c inactive
Cc1ccc(-c2noc(/C=C/c3ccccc3)n2)cc1	none
Cc1ccc(-c2nnn(CC(=O)N(c3ccccc3)C(C(=O)NCC3CCCO3)c3ccc(Cl)cc3)n2)cc1 (stereo not given)	none
Cc1cc(NC(=O)C2CCCO2)ccc1Br (stereo not given)	none
COc1ccccc1/C=N\N=C(\N)c1ccccn1	STAT1 act 162 | STAT1 act conf 190 | NFkB act inactive | STAT3 act STAT1c inactive
